Screening data from PubChem.
RTF Ca sens inh: cardiac RTF calcium sensitivity inhibitors, primary screen, biochemical, IANBD-TnC fluorescence, EC70 calcium. Troponin I, cardiac muscle (Homo sapiens) + Troponin T, cardiac muscle (Homo sapiens) + …. IANBD-labeled cardiac RTF, Ca2+ fluorescence. inhibition, % at 7.15 µM. hit rate 0.12% among 340,000;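 active = inhibition above the mean inhibition of all tested compounds plus 3 SD, cut at about 17% in these data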;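 also: assay run at fixed EC70 calcium of 1.6 mM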
DDE Tn6 FP inh: inhibitors of Tn6 peptide binding to fibrin DD(E), primary screen, biochemical, fluorescence polarization, human fibrin, Tn6 probe; Fibrinogen beta chain (Homo sapiens), P02675; Fibrin DD(E) TRITC-Tn6 fluorescence polarization displacement; inhibition, % at 8.3 µM; hit rate 0.21% among 370,000;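 active = inhibition above a per-campaign cutoff: mean of compounds within control limits plus 3 SD, cut at about 15% in these data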;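 also: 0% = median of all compound wells on the plate and 100% = blocking peptide control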
Target sequence (P02675 whole entry, looked up): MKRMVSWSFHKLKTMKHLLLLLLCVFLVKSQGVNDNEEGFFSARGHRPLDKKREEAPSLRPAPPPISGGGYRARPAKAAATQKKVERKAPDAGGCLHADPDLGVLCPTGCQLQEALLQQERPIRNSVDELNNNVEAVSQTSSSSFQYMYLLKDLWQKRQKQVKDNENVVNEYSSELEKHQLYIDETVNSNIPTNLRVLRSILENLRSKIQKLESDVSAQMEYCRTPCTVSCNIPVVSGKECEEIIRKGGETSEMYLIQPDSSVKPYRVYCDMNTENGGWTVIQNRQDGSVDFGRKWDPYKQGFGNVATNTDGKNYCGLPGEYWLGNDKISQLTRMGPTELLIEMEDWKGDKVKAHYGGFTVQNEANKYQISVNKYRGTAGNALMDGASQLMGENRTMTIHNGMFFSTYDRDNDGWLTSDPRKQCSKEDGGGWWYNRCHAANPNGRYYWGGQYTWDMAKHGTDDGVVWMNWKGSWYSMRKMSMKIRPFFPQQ
CRFR2-BP antag: antagonists of CRF-BP/CRF-R2 complex, primary screen, cell-based, HEK293, calcium dye fluorescence, uHTS | CRF-induced calcium fluorescence | inhibition, % at 11.8 µM | hit rate 0.59% among 350,000 | AID 588475, 2011;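 active = inhibition of the ligand-induced calcium signal above about 50% at the single tested concentration, limit read from the data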
cardiac RTF act: cardiac RTF calcium sensitivity activators, primary screen, biochemical, IANBD-TnC fluorescence, EC20 calcium; Troponin I, cardiac muscle (Homo sapiens) + Troponin T, cardiac muscle (Homo sapiens) + …; IANBD-labeled TnC RTF fluorescence at EC20 calcium; 0% EC20 calcium, 100% full calcium; activation, % at 7.2 µM; hit rate 0.24% among 340,000; AID 493008, 2010;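 active = activation above the mean over all tested compounds plus 3 SD, cut at about 30% in these data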;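 also: rise in fluorescence read as greater calcium sensitivity of cardiac thin filaments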
DDE Tn7 FP inh: inhibitors of Tn7 peptide binding to fibrin DD(E), primary screen, biochemical, fluorescence polarization, human fibrin, Tn7 probe; inhibition, % at 8.3 µM; Fibrinogen beta chain (Homo sapiens), P02675; FP displacement of FITC-Tn7 peptide from fibrin DD(E); 0% = median of compound wells per plate; hit rate 0.13% among 370,000;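 active = inhibition above the mean of compounds falling within the control limits plus 3 SD of them, cut at about 14% in these data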;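 also: 0% = plate median of compound wells and 100% = 10 µM Aha-Tn7 peptide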
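Assay system: Fibrin-DD(E) protein isolated from polymerized human fibrin clots; read-out basis: percent inhibition; medium: Tris/NaCl/CaCl2 buffer, pH 7.8; signal: FP measurement; incubation: 10 min plus 3 h, room temperature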
CRFBP-R2 agonist: agonists of CRF-BP/CRF-R2 complex, primary screen, cell-based, HEK293, calcium dye fluorescence, uHTS. CRF-binding protein / CRF receptor 2 complex (human). calcium dye fluorescence (FLIPR); percent of saturating CRF peptide response. activation, % at 13.2 µM. hit rate 0.46% among 350,000. AID 588473, 2011;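 active = activation of at least 50%, plus an integration ratio under a set limit after plate pattern correction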;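 also: plate controls were neutral control wells without compound for no effect and CRF at EC100 for full effect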
* hit, by the source's call. In the library only some 1.4% were active in any assay of this set; here they are far more common.

For COc1ccc(-n2c(O)c(C=Nc3ccccc3)c3ccccc3c2=O)cc1 the results were RTF Ca sens inh -5, DDE Tn6 FP inh 1, CRFR2-BP antag -6, cardiac RTF act -2, DDE Tn7 FP inh -4 and CRFBP-R2 agonist 4.
For CCn1ncc(C(=O)Nc2ccc([N+](=O)[O-])cc2OC)c1C the results were RTF Ca sens inh 2, DDE Tn6 FP inh -1, CRFR2-BP antag 51*, cardiac RTF act -7, DDE Tn7 FP inh -1 and CRFBP-R2 agonist 2.
`COc1ccc(C2=CC3=C(Br)C(=O)C(C)(O)C(=O)C3=CO2)cc1` (stereo not given) gave RTF Ca sens inh 3, CRFR2-BP antag 2, cardiac RTF act -11 and CRFBP-R2 agonist 1.
Screening CCOCCCNc1nc2c(C)cccn2c(=O)c1/C=C1\SC(=S)N(C(C)CC)C1=O (stereo not given) returned RTF Ca sens inh -33, DDE Tn6 FP inh -1, CRFR2-BP antag -77, cardiac RTF act 29, DDE Tn7 FP inh -10 and CRFBP-R2 agonist 109*.
CCc1nc(NCCC(C)C)c(C#N)c2c1CCCC2 was read as RTF Ca sens inh 3, DDE Tn6 FP inh 4, CRFR2-BP antag 59*, cardiac RTF act 11, DDE Tn7 FP inh -3 and CRFBP-R2 agonist 4.
Cc1cccc(N=Cc2[nH]c3ccc(Br)c(Cl)c3c2O)c1 was read as RTF Ca sens inh -87, DDE Tn6 FP inh -5, CRFR2-BP antag -190, cardiac RTF act 63*, DDE Tn7 FP inh -1 and CRFBP-R2 agonist 192*.
Cc1nc2nc(C(F)(F)F)[nH]c2nc1C was read as DDE Tn6 FP inh 2, CRFR2-BP antag 7, DDE Tn7 FP inh 2 and CRFBP-R2 agonist -2.
Screening O=c1c(Cl)c2oc3ccccc3nc-2c2ccccc12 returned RTF Ca sens inh -15, CRFR2-BP antag -309, cardiac RTF act 13 and CRFBP-R2 agonist 207*.
COc1ccc(F)cc1-c1cc(C(=O)NCc2cccc(Cl)c2)[nH]n1 was read as DDE Tn6 FP inh 2 and DDE Tn7 FP inh 5.
Screening COc1ccc(/C(O)=C/c2nc3ccccc3n(-c3ccccc3)c2=O)cc1 returned RTF Ca sens inh -8, DDE Tn6 FP inh 0, CRFR2-BP antag -41, cardiac RTF act 14, DDE Tn7 FP inh 1 and CRFBP-R2 agonist 132*.
`O=C(NNC(=S)NC(=O)c1ccc(Br)cc1)c1cccc([N+](=O)[O-])c1` gave RTF Ca sens inh -9, DDE Tn6 FP inh 6, CRFR2-BP antag 30, cardiac RTF act -2, DDE Tn7 FP inh 2 and CRFBP-R2 agonist 35.
For CC(=O)c1cc(NC(=O)c2cccc(C(F)(F)F)c2)c(=O)oc1C the results were DDE Tn6 FP inh -4, CRFR2-BP antag 10, DDE Tn7 FP inh -2 and CRFBP-R2 agonist 0.
Screening CCC1=NN(C(=O)c2ccc(Cl)cc2)C(O)(c2ccccc2)C1 (stereo not given) returned RTF Ca sens inh 0, DDE Tn6 FP inh 10, CRFR2-BP antag 4, cardiac RTF act 2, DDE Tn7 FP inh 2 and CRFBP-R2 agonist 0.
For CCN(CC)Cc1c(O)ccc2c1O/C(=C\C=C\c1ccccc1)C2=O the results were RTF Ca sens inh -165, DDE Tn6 FP inh -5, CRFR2-BP antag -25, cardiac RTF act 113*, DDE Tn7 FP inh -3 and CRFBP-R2 agonist 41.
`COc1ccc(CNC(=O)CN2C(=O)NC(C)(c3ccc(C(C)(C)C)cc3)C2=O)cc1` (stereo not given) gave RTF Ca sens inh -1, DDE Tn6 FP inh 2, CRFR2-BP antag 19, cardiac RTF act -2, DDE Tn7 FP inh 7 and CRFBP-R2 agonist -2.
`COC(=O)C1C2CC3c4[nH]c5cc(OC)ccc5c4CCN3CC2CC(OC(=O)CC(C)=O)C1OC` (stereo not given) gave RTF Ca sens inh -76, DDE Tn6 FP inh -9, CRFR2-BP antag -22, cardiac RTF act 46*, DDE Tn7 FP inh 4 and CRFBP-R2 agonist 15.
